# Assays:
# [1] = species: Homo sapiens; assay: In vitro inhibition of U-46,619-induced aggregation of unwashed human platelets.; assay type: functional; settings: for Kb: Homo sapiens, read-out: pA2 (converted)
# Outline: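 Citrated (3.2%) human venous blood spun at 200g for 10 min. Platelet-rich plasma aggregated with U46619 with or without several antagonist concentrations.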
# [2] = target: T1, Thromboxane-A synthase (Homo sapiens, UniProt P24557); assay: In vitro Inhibition of thromboxane synthase from human blood platelet microsomes
# T1 sequence (P24557 whole entry): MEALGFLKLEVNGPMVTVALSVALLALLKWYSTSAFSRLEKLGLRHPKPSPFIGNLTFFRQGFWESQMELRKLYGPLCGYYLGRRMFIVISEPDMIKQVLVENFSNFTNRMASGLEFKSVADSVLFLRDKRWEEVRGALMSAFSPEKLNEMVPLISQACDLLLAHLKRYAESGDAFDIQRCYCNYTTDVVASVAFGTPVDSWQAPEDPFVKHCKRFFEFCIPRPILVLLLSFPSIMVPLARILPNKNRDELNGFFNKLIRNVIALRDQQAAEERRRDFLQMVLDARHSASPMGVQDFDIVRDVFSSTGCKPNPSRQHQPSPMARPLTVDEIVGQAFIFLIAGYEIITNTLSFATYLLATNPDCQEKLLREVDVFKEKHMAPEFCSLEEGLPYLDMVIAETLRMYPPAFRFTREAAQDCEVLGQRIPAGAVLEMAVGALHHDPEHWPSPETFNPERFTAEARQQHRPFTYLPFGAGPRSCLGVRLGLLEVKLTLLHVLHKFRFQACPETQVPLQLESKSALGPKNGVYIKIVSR
# Outline: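 Human blood platelet microsomes incubated with [1-14C]arachidonic acid with or without inhibitor. Conversion to labeled thromboxane B2 quantified radiochromatographically. n = 2.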
# [3] = target: T2, Prostacyclin synthase (Homo sapiens, UniProt Q16647); assay: In vitro inhibition of Prostaglandin I2 synthase in cultured human endothelial cells
# T2 sequence (Q16647 whole entry): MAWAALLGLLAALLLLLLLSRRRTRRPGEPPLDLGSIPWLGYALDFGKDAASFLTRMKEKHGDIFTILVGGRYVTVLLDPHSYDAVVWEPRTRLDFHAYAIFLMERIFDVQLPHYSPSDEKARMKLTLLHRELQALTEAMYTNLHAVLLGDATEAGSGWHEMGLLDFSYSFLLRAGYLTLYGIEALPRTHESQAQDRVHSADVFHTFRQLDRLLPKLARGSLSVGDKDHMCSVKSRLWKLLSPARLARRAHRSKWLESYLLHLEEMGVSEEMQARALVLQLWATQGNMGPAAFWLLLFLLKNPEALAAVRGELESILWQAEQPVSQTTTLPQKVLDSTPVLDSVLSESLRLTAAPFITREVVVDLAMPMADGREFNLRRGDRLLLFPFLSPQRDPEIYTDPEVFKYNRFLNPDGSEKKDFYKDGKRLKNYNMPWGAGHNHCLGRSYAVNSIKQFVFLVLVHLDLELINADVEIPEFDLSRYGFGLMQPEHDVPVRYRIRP
Compound,IC50 [2] [nM],IC50 [3] [nM],Kb [1] [nM],pA2 [1]
Cc1cccc(C#N)c1OC(C)(C)C1OCC(C/C=C\CCC(=O)O)C(c2cccnc2)O1 (centres undefined),90,60000,25.1,–
COc1ccc(OC(C)(C)C2OCC(C/C=C\CCC(=O)O)C(c3cccnc3)O2)c([N+](=O)[O-])c1 (centres undefined),37,23000,6.17,–
O=C(O)CC/C=C\CC1COC(c2ccc3ccccc3c2)OC1c1cccnc1 (centres undefined),50,–,1780,–
CC(C)(Oc1cccc(F)c1)C1OCC(C/C=C\CCC(=O)O)C(c2cccnc2)O1 (centres undefined),26,40000,126,–
Cc1ccc(OC(C)(C)C2OCC(C/C=C\CCC(=O)O)C(c3cccnc3)O2)cc1 (centres undefined),360,25000,631,–
CC(C)(Cc1ccccc1C#N)C1OCC(C/C=C\CCC(=O)O)C(c2cccnc2)O1 (centres undefined),37,14000,27.5,–
CC(C)(Cc1ccccc1)C1OCC(C/C=C\CCC(=O)O)C(c2cccnc2)O1 (centres undefined),12,13000,513,–
CSc1ccccc1OC(C)(C)C1OCC(C/C=C\CCC(=O)O)C(c2cccnc2)O1 (centres undefined),36,> 100000,89.1,–
CC(C)(Cc1ccc(F)cc1)C1OCC(C/C=C\CCC(=O)O)C(c2cccnc2)O1 (centres undefined),45,2000,89.1,–
CC(C)(Oc1ccc(Br)cc1)C1OCC(C/C=C\CCC(=O)O)C(c2cccnc2)O1 (stereo in doubt; 7q),22,4000,–,6.48
CC(C)(Cc1ccc(F)cc1C#N)C1OCC(C/C=C\CCC(=O)O)C(c2cccnc2)O1 (centres undefined),< 10,7000,2.19,–
O=C(O)CC/C=C\CC1COC(c2ccc([N+](=O)[O-])cc2)OC1c1cccnc1 (centres undefined),39,13000,933,–
CC(C)(C1OCC(C/C=C\CCC(=O)O)C(c2cccnc2)O1)S(=O)(=O)c1ccccc1 (centres undefined),40,–,3160,–
CC(C)(Oc1ccc(Br)cc1)C1OCC(C/C=C\CCC(=O)O)C(c2cccnc2)O1 (stereo in doubt; 7p),> 10000,< 1000,–,5.61
CC(=O)c1ccc(OC(C)(C)C2OCC(C/C=C\CCC(=O)O)C(c3cccnc3)O2)c([N+](=O)[O-])c1 (centres undefined),< 10,4000,1.51,–
COc1ccccc1OC(C)(C)C1OCC(C/C=C\CCC(=O)O)C(c2cccnc2)O1 (centres undefined),60,51000,224,–

Compound,IC50 [2] [nM],IC50 [3] [nM],Kb [1] [nM],pA2 [1]
CC(C)(Oc1ccccc1C#N)C1OCC(C/C=C\CCC(=O)O)C(c2cccnc2)O1 (centres undefined),45,3000,13.2,–
O=C(O)CC/C=C\CC1COC(c2ccc(Cl)cc2Cl)OC1c1cccnc1 (centres undefined),42,2500,891,–
CC(C)(Oc1ccccc1F)C1OCC(C/C=C\CCC(=O)O)C(c2cccnc2)O1 (centres undefined),45,< 1000,166,–
CC(C)(C)c1ccc(OC(C)(C)C2OCC(C/C=C\CCC(=O)O)C(c3cccnc3)O2)cc1 (centres undefined),280,–,1910,–
COc1ccc(SC(C)(C)C2OCC(C/C=C\CCC(=O)O)C(c3cccnc3)O2)c([N+](=O)[O-])c1 (centres undefined),40,–,158,–
O=C(O)CC/C=C\CC1COC(c2cccs2)OC1c1cccnc1 (centres undefined),71,–,1000,–
CC(C)(Oc1ccc(F)cc1C#N)C1OCC(C/C=C\CCC(=O)O)C(c2cccnc2)O1 (centres undefined),15,37000,0.708,–
Cc1ccc(OC(C)(C)C2OCC(C/C=C\CCC(=O)O)C(c3cccnc3)O2)c(C#N)c1 (stereo in doubt; 7ac),50,47000,–,8.1
CC(C)(Sc1ccccc1C#N)C1OCC(C/C=C\CCC(=O)O)C(c2cccnc2)O1 (centres undefined),40,–,316,–
O=C(O)CC/C=C\CC1COC(c2ccc(Cl)c(Cl)c2)OC1c1cccnc1 (centres undefined),42,9000,776,–
O=C(O)CCCC/C=C(\c1ccccc1)c1cccnc1 [(E)-ISBOGREL],–,> 100000,–,–
O=C(O)CC/C=C\CC1COC(c2cccc3ccccc23)OC1c1cccnc1 (centres undefined),40,–,631,–
CC(C)(Oc1ccccc1S(C)(=O)=O)C1OCC(C/C=C\CCC(=O)O)C(c2cccnc2)O1 (centres undefined),45,2000,589,–
Cc1ccc(OC(C)(C)C2OCC(C/C=C\CCC(=O)O)C(c3cccnc3)O2)c([N+](=O)[O-])c1 (stereo in doubt; 7w),27,33000,–,8.34
N#Cc1ccc(C2OCC(C/C=C\CCC(=O)O)C(c3cccnc3)O2)cc1 (centres undefined),24,> 100000,1290,–
CC(C)(Oc1ccc(Br)cc1)C1OCC(C/C=C\CCC(=O)O)C(c2cccnc2)O1 (stereo in doubt; 7b),51,3400,–,6.42

# The next lines start with results.
IC50 [2] [nM],IC50 [3] [nM],Compound,Kb [1] [nM],pA2 [1]
46,4000,CC(C)(Oc1ccc(C#N)cc1)C1OCC(C/C=C\CCC(=O)O)C(c2cccnc2)O1 (centres undefined),129,–
20,9000,CC(C)(Oc1ccc(F)cc1[N+](=O)[O-])C1OCC(C/C=C\CCC(=O)O)C(c2cccnc2)O1 (centres undefined),2.51,–
500,–,O=C(O)CC/C=C\CC1COC(c2ccsc2)OC1c1cccnc1 (centres undefined),1580,–
220,–,O=C(O)CC/C=C\CC1COC(c2cccnc2)OC1c1cccnc1 (centres undefined),759,–
52,75000,CC(C)(Oc1ccccc1)C1OCC(C/C=C\CCC(=O)O)C(c2cccnc2)O1 (centres undefined),75.9,–
44,–,O=C(O)CC/C=C\CC1COC(c2ccc(C(F)(F)F)cc2)OC1c1cccnc1 (centres undefined),1780,–
48,–,O=C(O)CC/C=C\CC1COC(c2ccccc2Cl)OC1c1cccnc1 (centres undefined),759,–
29,7000,CC(C)(Oc1ccccc1Br)C1OCC(C/C=C\CCC(=O)O)C(c2cccnc2)O1 (centres undefined),63.1,–
34,8000,CC(C)(Oc1ccc(S(C)(=O)=O)cc1)C1OCC(C/C=C\CCC(=O)O)C(c2cccnc2)O1 (centres undefined),91.2,–
40,–,CC(C)(Sc1ccccc1)C1OCC(C/C=C\CCC(=O)O)C(c2cccnc2)O1 (centres undefined),200,–
> 100000,–,O=C(O)CC/C=C\C[C@@H]1CO[C@H](c2ccccc2Cl)O[C@@H]1c1ccccc1O,6.92,–
164,–,O=C(O)CC/C=C\CC1COC(c2ccco2)OC1c1cccnc1 (centres undefined),1260,–
> 10000,–,Cc1ccc(OC(C)(C)C2OCC(C/C=C\CCC(=O)O)C(c3cccnc3)O2)c([N+](=O)[O-])c1 (stereo in doubt; 7y),–,< 5
30,–,Cc1ccc(SC(C)(C)C2OCC(C/C=C\CCC(=O)O)C(c3cccnc3)O2)c([N+](=O)[O-])c1 (centres undefined),158,–
22,5000,CSc1ccc(OC(C)(C)C2OCC(C/C=C\CCC(=O)O)C(c3cccnc3)O2)c([N+](=O)[O-])c1 (centres undefined),4.47,–
32,> 100000,CC(C)(Oc1ccccc1O)C1OCC(C/C=C\CCC(=O)O)C(c2cccnc2)O1 (centres undefined),95.5,–
39,32000,CSc1ccc(OC(C)(C)C2OCC(C/C=C\CCC(=O)O)C(c3cccnc3)O2)cc1 (centres undefined),372,–

# Source: ChEMBL document CHEMBL1128245, “Dual-acting thromboxane receptor antagonist/synthase inhibitors: synthesis and biological properties of [2-substituted-4-(3-pyridyl)-1,3-dioxan-5-yl] alkenoic acids” (J Med Chem, 1995)
